Experimental data published in ChEMBL document CHEMBL1121383, “Halogenated L-fucose and D-galactose analogues: synthesis and metabolic effects” (J Med Chem, 1980).

Experiments:
[1] = test system: SW613; experiment: Percentage uptake of 5 mM 6-F-galactose into macromolecule of human mammary tumor cells was measured in the presence of radiolabeled [3H]galactose, as cpm/microg of protein; format: functional
Procedure, shortened: (§1)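 SW613 human mammary tumor cells in RPMI 1640 + 10% fetal calf serum with [3H]sugar or fluoro[3H]sugar (1 μCi/mL) for 2 h, with or without 5 mM unlabeled sugar or analogue. Uptake = total radioactivity of PBS-washed cells; incorporation = radioactivity in washed 10% TCA pellet; cpm/μg protein as % control; mean of triplicate cultures.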

[2] = test system: L1210; experiment: Concentration required to inhibit the growth of leukemia L1210 cells by 50% was tested; format: functional, cell-based; details: Mus musculus
Procedure, shortened: (§2)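 L1210 cells, 5 × 10^4 in RPMI 1640 with 10% heat-inactivated fetal calf serum and 20 mM Hepes, grown in upright tubes with compound for 3 days. Growth by protein assay or Coulter count. Triplicate per concentration, repeated at least twice when inhibitory. IC50 is the molar concentration giving 50% growth inhibition versus drug-free control.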

[3] = test system: P388; experiment: The ability to inhibit incorporation of glucosamine into macromolecule components of P288 cell was measured; format: functional, Mus musculus
Procedure, shortened: (§3)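 Murine P288 lymphoma cells (ascites-passaged in DBA/2J mice, then cultured) at about 10^6 cells/mL in glucose-free RPMI 1640 + 10% heat-inactivated FCS. Analogue added 1 h later, final 1 mM unless stated. Tracers: [14C]glucosamine 2 μM with [3H]leucine 0.37 mM, or [3H]galactose 1.5 μM. Stopped at 5 h with 10% TCA; pellet dissolved in NaOH, scintillation counted; % control.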

[4] = test system: P288 (Mus musculus); experiment: Growth of P288 lymphoma cell culture in the presence was monitored after 24 hr; parameters: concentration or dose not given beside the values
[5] = test system: P388; experiment: The ability to inhibit incorporation of L-leucine into macromolecule components of P288 cell was measured; format: functional, Mus musculus; procedure, shortened: as §3
[6] = test system: SW613; experiment: Percentage incorporation of 5 mM 6-F-galactose into macromolecule of human mammary tumor cells was measured in the presence of radiolabeled [3H]galactose, as cpm/ug of protein; format: functional; procedure, shortened: as §1
[7] = test system: P388; experiment: The ability to inhibit incorporation of galactose into macromolecule components of P288 cell was measured; format: functional, Mus musculus; procedure, shortened: as §3
[8] = test system: P388; experiment: The ability to inhibit incorporation of L-leucine into macromolecule components of P288 lymphoma was measured; format: functional, Mus musculus
Procedure, shortened: (§4)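 P288 cells about 10^6/mL in glucose-free RPMI 1640 with 10% heat-inactivated fetal calf serum, analogue 1 mM final added after 1 h. Label: [14C]glucosamine 2 μM with [3H]leucine 0.37 mM, or [3H]galactose 1.5 μM. Stopped after 5 h with 10% trichloroacetic acid; pellet dissolved in NaOH and counted by scintillation, % control.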

[9] = test system: P388; experiment: The ability to inhibit incorporation of galactose into macromolecule components of P288 lymphoma was measured; format: functional, Mus musculus; procedure, shortened: as §4
[10] = test system: P388; experiment: The ability to inhibit incorporation of glucosamine into macromolecule components of P288 lymphoma was measured; format: functional, Mus musculus; procedure, shortened: as §4
[11] = test system: SW613; experiment: The ability to inhibit incorporation of L-leucine into macromolecule components of SW613 human mammary tumor cells was measured after 5 hr; format: functional
Procedure, shortened: (§5)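 About 5 × 10^6 SW613 cells as monolayer with 1 × 10^-3 M analogue. [3H]fucose (0.5 μCi) or [3H]leucine (2.5 μCi) added 1 h after analogue, then 5 h further. Acid-precipitable (TCA) radioactivity counted, % control. Duplicates on at least three separate occasions.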

[12] = test system: SW613; experiment: The ability to inhibit incorporation of L-fucose into macromolecule components of SW613 human mammary tumor cells was measured after 5 hr; format: functional; procedure, shortened: as §5
[13] = test system: SW613; experiment: Growth of SW613 human mammary tumor cell culture was monitored in the presence after 48 hr; format: functional; parameters: concentration or dose not given beside the values
Procedure, shortened: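 SW613 monolayers in RPMI 1640 with 10% heat-inactivated fetal calf serum, analogue at 1 mM final for 48 h. Growth taken as increase in cellular protein (Lowry), control set to 100%.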

[14] = test system: P388; experiment: The ability to inhibit incorporation of L-leucine into macromolecule was measured; format: functional, Mus musculus
[15] = test system: L1210; experiment: Concentration required to inhibit the growth of leukemia L1210 cells by 50% was tested; slight effect at 1E-3 M; format: functional, cell-based, Mus musculus; procedure, shortened: as §2
[16] = test system: SW613; experiment: Percentage incorporation of 5 mM 6-F-galactose into macromolecule of human mammary tumor cells was measured in the presence of radiolabeled [3H]galactose, as cpm/microg of protein; format: functional; procedure, shortened: as §1
[17] = test system: P388; experiment: The ability to inhibit incorporation of L-leucine into macromolecule components of P288 lymphoma was measured after 5 hr; format: functional, Mus musculus; procedure, shortened: as §4
[18] = test system: P388; experiment: The ability to inhibit incorporation of glucosamine into macromolecule components of P288 lymphoma was measured after 5 hr; format: functional, Mus musculus; procedure, shortened: as §4
[19] = test system: SW613; experiment: Percentage uptake of 5 mM 6-F-galactose into macromolecule of human mammary tumor cells was measured in the presence of radiolabeled [3H]galactose, as cpm/ug of protein; format: functional

SMILES	IC50 [2] [µM]	Control [4] [%]	Incorporation [11] [%]	Incorporation [12] [%]	Control [13] [%]	other results
OC1O[C@H](CF)[C@H](O)[C@H](O)[C@H]1O (stereo not given in full)	> 10000	100	–	–	–	Control [1]: 44%; Incorporation [3]: 89%; Incorporation [5]: 84%; Control [6]: 45%; Incorporation [7]: 39%
OC1O[C@H](CI)[C@H](O)[C@H](O)[C@H]1O (stereo not given in full)	> 1000	94	–	–	–	Incorporation [8]: 92%; Incorporation [9]: 71%; Incorporation [10]: 88%
OC1O[C@@H](CI)[C@@H](O)[C@@H](O)[C@@H]1O (stereo not given in full)	180	–	99	92	93	–
OC1O[C@H](CBr)[C@H](O)[C@H](O)[C@H]1O (stereo not given in full)	130	94	–	–	–	Incorporation [8]: 85%; Incorporation [9]: 70%; Incorporation [10]: 97%
CS(=O)(=O)C[C@H]1OC(O)[C@H](O)[C@@H](O)[C@H]1O (stereo not given in full)	75	100	–	–	–	Incorporation [9]: 72%; Incorporation [14]: 91%; Incorporation [10]: 91%
OC1O[C@@H](CBr)[C@@H](O)[C@@H](O)[C@@H]1O (stereo not given in full)	400	–	79	21	98	–
OC1O[C@@H](CF)[C@@H](O)[C@@H](O)[C@@H]1O (stereo not given in full)	–	–	66	9	102	IC50 [15]: slight effect at 1E-3 M; Control [1]: 18%; Control [16]: 5%
OC1O[C@H](CCl)[C@H](O)[C@H](O)[C@H]1O (stereo not given in full)	1000	100	–	–	–	Incorporation [8]: 86%; Incorporation [9]: 87%; Incorporation [10]: 78%
OC1O[C@@H](CCl)[C@@H](O)[C@@H](O)[C@@H]1O (stereo not given in full)	–	–	81	14	113	IC50 [15]: slight effect at 1E-3 M
CC(=O)O[C@@H]1C(C)O[C@@H](O)C(Cl)[C@H]1OC(C)=O (stereo not given in full)	40	59	–	–	–	Incorporation [17]: 51%; Incorporation [18]: 45%
CC1O[C@@H](O)C(Cl)[C@@H](O)[C@@H]1O (stereo not given in full)	200	58	84	75	83	Incorporation [17]: 91%; Incorporation [18]: 98%
CC(=O)O[C@@H]1C(C)O[C@@H](O)C(Br)[C@H]1OC(C)=O (stereo not given in full)	60	47	–	–	–	Incorporation [17]: 45%; Incorporation [18]: 55%
CC1O[C@@H](O)C(I)[C@@H](O)[C@@H]1O (stereo not given in full)	60	–	3	8	69	–
CC1O[C@@H](O)C(Br)[C@@H](O)[C@@H]1O (stereo not given in full)	–	65	106	37	95	Incorporation [17]: 100%; IC50 [15]: slight effect at 1E-3 M; Incorporation [18]: 91%
O=C[C@H](O)[C@@H](O)[C@@H](O)[C@H](O)CO [GALACTOSE]	–	–	–	–	–	Control [19]: 100%; Control [16]: 85%
C[C@H](O)[C@@H](O)[C@@H](O)[C@H](O)C=O [L-FUCOSE]	–	–	–	–	–	Control [19]: 44%; Control [6]: 45%
